Where a name gives a salt, the structure may show the parent alone. Activity calls are given as the source filed them. The calls are words filed in the database; no cut-off is given here.
Columns and labels:
[1] = Inhibition of SARS coronavirus PL-protease; set-up: species or system Severe acute respiratory syndrome-related coronavirus
[2] = target: T1, Replicase polyprotein 1ab (Severe acute respiratory syndrome-related coronavirus, UniProt P0C6X7); experiment: Inhibition of SARS coronavirus 3C-like protease using 5-FAM-TSATLQSGFRK(QXL520)-NH2 as substrate preincubated for 5 mins followed by substrate addition measured after 6 mins by FRET assay
Summary of the method: (§1)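 Enzyme preincubated 5 min with compound (0–200 μM, 2-fold series), then 15 μM FAM/QXL substrate added. Continuous fluorescence read for 6 min, in triplicate. IC50 from Hill fit over two to four independent assays.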

[3] = target: Replicase polyprotein 1ab (Severe acute respiratory syndrome-related coronavirus) (UniProt P0C6X7); experiment: Reversible inhibition of SARS coronavirus 3C-like protease using 5-FAM-TSATLQSGFRK(QXL520)-NH2 as substrate assessed as recovery rate at 20 x IC50 preincubated for 1 hr followed by compound washout by FRET assay in presence of GSH; set-up: scale not given: the % may be the effect or the level left
Summary of the method: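 No-compound enzyme served as control. Samples desalted to remove compound; activity measured before and after buffer exchange by the IC50 assay.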

[4] = target: T1, Replicase polyprotein 1ab; experiment: Inhibition of SARS coronavirus 3C-like protease using 5-FAM-TSATLQSGFRK(QXL520)-NH2 as substrate preincubated for 5 mins followed by substrate addition measured after 6 mins by FRET assay in presence of GSH; summary of the method: as §1
[5] = target: T1, Replicase polyprotein 1ab; experiment: Inhibition of SARS coronavirus 3C-like protease using 5-FAM-TSATLQSGFRK(QXL520)-NH2 as substrate
Streptococcus pneumoniae = experiment: Inhibition of Streptococcus pneumoniae PurC
Summary of the method: (§2)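 IC50 determined in triplicate with 32 positive and 32 negative controls per plate. Data fitted to a three-parameter Hill equation.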

Hepacivirus hominis = experiment: Inhibition of Hepatitis C virus NS3/4A protease; summary of the method: as §2
[6] = target: T1, Replicase polyprotein 1ab; experiment: Competitive inhibition of SARS coronavirus 3C-like protease using 5-FAM-TSATLQSGFRK(QXL520)-NH2 as substrate by Dixon plot analysis
Summary of the method: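 Best-fit inhibition model chosen by fitting competitive, non-competitive, uncompetitive or mixed equations to give Ki. Dixon plot; three independent assays.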

[7] = target: Ubiquitin carboxyl-terminal hydrolase isozyme L1 (Homo sapiens) (UniProt P09936); experiment: Inhibition of human UCH-L1; summary of the method: as §2
Sequence of Ubiquitin carboxyl-terminal hydrolase isozyme L1 (Homo sapiens) (P09936 whole entry, looked up): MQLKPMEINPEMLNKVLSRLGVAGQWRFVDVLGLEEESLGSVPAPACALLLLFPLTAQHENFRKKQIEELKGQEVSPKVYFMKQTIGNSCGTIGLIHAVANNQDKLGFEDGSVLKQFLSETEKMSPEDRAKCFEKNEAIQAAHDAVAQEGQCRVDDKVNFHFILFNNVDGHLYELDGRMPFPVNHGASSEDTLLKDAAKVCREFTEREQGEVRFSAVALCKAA

[8] = target: T2, Dihydroorotase (Bacillus anthracis) (UniProt Q81WF0); experiment: Inhibition of Bacillus anthracis dihydroorotase; summary of the method: as §2
T2 sequence (whole entry): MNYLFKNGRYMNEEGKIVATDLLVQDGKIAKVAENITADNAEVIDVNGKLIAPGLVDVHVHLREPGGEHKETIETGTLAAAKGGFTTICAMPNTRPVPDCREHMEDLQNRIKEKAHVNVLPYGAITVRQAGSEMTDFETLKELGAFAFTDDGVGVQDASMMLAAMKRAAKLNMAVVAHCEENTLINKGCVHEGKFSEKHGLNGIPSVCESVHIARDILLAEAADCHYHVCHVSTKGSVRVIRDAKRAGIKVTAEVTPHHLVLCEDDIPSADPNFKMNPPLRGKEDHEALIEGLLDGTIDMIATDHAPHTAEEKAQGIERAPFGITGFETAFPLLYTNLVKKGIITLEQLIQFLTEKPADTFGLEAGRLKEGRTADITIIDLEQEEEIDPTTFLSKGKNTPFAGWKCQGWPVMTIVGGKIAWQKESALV

[9] = target: Replicase polyprotein 1ab (Severe acute respiratory syndrome-related coronavirus) (UniProt P0C6X7); experiment: Binding affinity to SARS coronavirus 3C-like protease using 5-FAM-TSATLQSGFRK(QXL520)-NH2 as substrate by SPR analysis
[10] = target: Replicase polyprotein 1ab (Severe acute respiratory syndrome-related coronavirus) (UniProt P0C6X7); experiment: Inhibition of SARS coronavirus 3C-like protease using 5-FAM-TSATLQSGFRK(QXL520)-NH2 as substrate at 100 uM preincubated for 5 mins followed by substrate addition measured after 6 mins by FRET assay relative to control
[11] = target: Replicase polyprotein 1ab (Severe acute respiratory syndrome-related coronavirus) (UniProt P0C6X7); experiment: Inhibition of SARS coronavirus 3C-like protease using 5-FAM-TSATLQSGFRK(QXL520)-NH2 as substrate at 100 uM preincubated for 5 mins followed by substrate addition measured after 6 mins by FRET assay in presence of GSH relative to control
[12] = target: Replicase polyprotein 1ab (Severe acute respiratory syndrome-related coronavirus) (UniProt P0C6X7); experiment: Binding affinity to SARS coronavirus 3C-like protease using 5-FAM-TSATLQSGFRK(QXL520)-NH2 as substrate up to 200 uM by SPR analysis
Summary of the method: (§3)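 Untagged native 3CLpro amine-coupled to CM5 chip (in 10 mM sodium acetate pH 5.0). Ethanolamine-blocked channel as reference. Running buffer HBS-P pH 7.4, 20 °C.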

[13] = target: Replicase polyprotein 1ab (Severe acute respiratory syndrome-related coronavirus) (UniProt P0C6X7); experiment: Binding affinity to SARS coronavirus 3C-like protease using 5-FAM-TSATLQSGFRK(QXL520)-NH2 as substrate up to 90 uM by SPR analysis; summary of the method: as §3

| SMILES | IC50 [1] [µM] | IC50 [2] [µM] | Activity [3] [%] | IC50 [4] [µM] | inhibition [10] | inhibition [11] | other results |
| --- | --- | --- | --- | --- | --- | --- | --- |
| S=C(NCc1cccnc1)SCc1cc(Cl)sc1Cl | > 200 | 0.16 | > 50 | 9.2 |  |  |  |
| Cn1cnc2cc(NC(=O)c3ccc(Cl)cc3)ccc21 | > 200 | 27.6 | > 50 | 30.9 |  |  | IC50 [5]: 18.2 µM; inhibition (Streptococcus pneumoniae): inactive; inhibition (Hepacivirus hominis): inactive; Ki [6]: 27.5 µM; inhibition [7]: inactive; inhibition [8]: inactive |
| OCCCc1nc2ccccc2n1CCOc1ccccc1 |  | > 200 |  | 74.5 | inactive | inactive | Activity [9]: inactive |
| CN(CC(=O)NC1CCCC1)S(=O)(=O)c1cccc(Cl)c1 |  | 0.94 |  | > 200 |  |  |  |
| Nc1ccc(F)c(S(=O)(=O)Nc2cccc(C(F)(F)F)c2)c1 |  | 29.8 |  | > 200 | inactive | inactive |  |
| O=C(c1cncc(Br)c1)N1CCN(Cc2ccsc2)CC1 | 105 | 10.8 |  | 24.5 |  |  | Activity [9]: inactive |
| CCCCC(CC)CNC(=N)NC(=N)NCCCCCCNC(=N)NC(=N)NCC(CC)CCCC (stereo not given) [ALEXIDINE DIHYDROCHLORIDE] | > 200 | 24.5 |  | 17.8 |  |  | IC50 [5]: 25.1 µM; Activity [9]: inactive |
| C(=C\c1ccccc1)/C[N+]1(C/C=C/c2ccccc2)CCN(C(c2ccccc2)c2ccccc2)CC1 | > 200 | 29.8 |  | 28.3 |  |  | Activity [12]: Active |
| COc1ccccc1CNC(=O)[C@H](C)NS(=O)(=O)c1ccccc1 |  |  |  |  | inactive | inactive |  |
| COc1ccc(N(CC(=O)NCc2ccco2)S(C)(=O)=O)cc1 |  | 16.1 |  | 61.9 | inactive | inactive | Activity [13]: inactive |
| CCOc1ccc(S(=O)(=O)NCc2ccc3c(c2)OCO3)cc1C | > 200 | > 200 | > 50 | 76.7 | inactive | inactive |  |
| COc1ccc(C(=O)Cn2c(NCCO)nc3ccccc32)cc1 |  | 28.8 | 14.3 | 40.9 | inactive | inactive |  |
| COCCOCCn1c(CCCO)nc2ccccc21 |  | 25.6 |  | 186 | inactive | inactive |  |

— ChEMBL document CHEMBL3102752, “Identification of novel drug scaffolds for inhibition of SARS-CoV 3-Chymotrypsin-like protease using virtual and high-throughput screenings” (Bioorg Med Chem, 2014)
